Only some compounds are listed: those with a hit (about 3.1% of all), similar ones and a draw of the others.
T cruzi repl: T. cruzi replication inhibition; T. cruzi beta-gal in NIH3T3, luminescence, 90 h; inhibition, % (concentration not given with the values); 300,000 compounds, 1.4% hits; AID 1885;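 active means mean inhibition across valid replicates above about 55%, limit read from the data; inconclusive means mean below that limit but half or more replicates reach it; inactive means mean below it, under half of replicates reach it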;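 further: signal also drops with host cell toxicity which is not excluded here; 0% = plate median of DMSO wells and 100% = zero luminescence signal; higher percent means less beta-gal luminescence so fewer parasites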
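System – NIH/3T3 host cells with β-galactosidase reporter T. cruzi · Doses – single 50 nL compound addition per well in DMSO · Reagent – 5000 T. cruzi trypomastigotes/well · Medium – Low-serum DMEM with 2% FBS · Timing – ≥90 h infection period, 3 h prior cell attachment · Evaluation – parasite load inhibition, % · Technique – GalScreen luminescence, 60 min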
Bfl-1 A1 inh: inhibitors of the anti-apoptotic protein A1, read as caspase activation; MEF A1-2A-BIM cells, Caspase-Glo 3/7 luminescence, 3 h; percent of clofoctol response, vehicle zero; caspase activation, % (test concentration not listed); 330,000 compounds, 0.066% hits; AID 2462;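 active means over half of replicate activation scores above 10%, or exactly half above 10 with the replicate mean above 10; inconclusive means replicate mean below 10 yet half the replicates above 10; inactive means over half of replicates below 10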
CSC inhib: blocks cancer stem cells | cancer stem cell-like cells viability, luminescence | AID 2717 | inhibition, % at 7.5 µM | 300,000 compounds, 1.1% hits; in the data active means inhibition above about 75%; inconclusive means no clear call, values can overlap the other calls; tested in HMLE shEcad cells
Beta apoptosis: beta cell apoptosis inhibition; INS-1E cytokine-induced death, ATP luminescence, 48 h; percent of positive-control rescue, neutral wells zero; protection from apoptosis, % (test concentration not listed); 300,000 compounds, 0.8% hits;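 active means Every replicate reaches about 75%, or at least half do and their mean reaches it too, limit read from the data; inconclusive means At least half of replicates reach the limit but their mean does not; inactive means Under half of replicates reach the limit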;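 further: 0% = cytokine-treated negative control wells and 100% = positive control rescue; higher means more ATP so stronger rescue from cytokine killing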
Calb FLC: affects C. albicans growth with fluconazole | C. albicans CaCi-2 + fluconazole, Alamar Blue growth, 48 h | growth inhibition, % (concentration not given with the values) | 300,000 compounds, 0.57% hits | AID 1979;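 active means growth inhibition above about 58% in most replicates, limit read from the data, passing the limit was not always enough; inconclusive means exactly half the replicates above a set limit; inactive means most replicates below a set limit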;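 further: all wells also contain fluconazole at 8 µg/ml as a sub-toxic cotreatment; 0% = median of DMSO wells and 100% = median of geldanamycin control wells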
H9c2 TAG inh: inhibitors of triacylglycerol accumulation. H9c2 cells, Nile Red lipid (TAG) fluorescence; cells loaded with 200 µM oleic acid. inhibition, % at 12.5 µM. 230,000 compounds, 0.66% hits. AID 651582;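 active means pattern-corrected inhibition of lipid staining of at least 50% with the nuclear-stain viability signal not falling by more than 50%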;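 further: 0% = DMSO wells and 100% = triacsin C control wells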
An asterisk follows results filed as active; ? = inconclusive; . = not tested or not shown.

SMILES | T cruzi repl | Bfl-1 A1 inh | CSC inhib | Beta apoptosis | Calb FLC | H9c2 TAG inh
Cc1cc(Cl)c(S(=O)(=O)N2CCN(c3ccc(F)cc3)CC2)cc1OCC(=O)NC1CCCCC1 | ? | 1 | 3 | 103* | 2 | .
Cc1ccc2cc(C(c3nnnn3C3CCCC3)N(Cc3ccco3)Cc3cccs3)c(=O)[nH]c2c1 (stereo not given) | 63* | 0 | 14 | -1 | 14 | .
Cc1ccc(S(=O)(=O)NC(=O)NC(C)c2ccc(F)cc2)cc1 (stereo not given) | -19 | -1 | -14 | 1 | 3 | .
CCN(Cc1ccccc1)C(c1ccc(C(F)(F)F)cc1)c1nnnn1C(C)(C)C (stereo not given) | 48 | -1 | 24 | 106* | 4 | .
Cc1ccc(C)c(NS(=O)(=O)c2ccc(-c3cnc(C4CC4)o3)cc2)c1 | 22 | 1 | 75* | 47 | -33 | .
CC(=O)C[C@@H](O)CC(=O)[C@@H]1OC(=O)[C@@H](C)C/C=C\Cc2ccccc21 | . | 1 | . | 0 | . | -2
CC1=NN(C(N)=S)C(=O)C1N=Nc1c(Br)cc(Br)cc1Br (stereo not given) | 0 | -2 | 77* | 13 | 63 | .
Cc1c(C(=O)O)c(C(=O)O)c2n1CCS2 | -32 | 0 | -7 | 1 | -4 | 3
O=C(CSc1ccc2ccccc2c1)N1CCN(c2ccc(O)cc2)CC1 | 0 | 0 | 91* | 3 | -15 | 7
O=C(CNc1ccccc1)N/N=C/c1c(O)ccc2ccccc12 | 11 | -2 | 57 | 84* | 27 | .
O=C(Nc1ccc(S(=O)(=O)N2CCc3ccccc32)cc1)c1ccc2c(c1)OCO2 | 57* | 0 | 11 | . | ? | .
CC(C)(C)c1ccc(Oc2ccc(NC(=O)c3cccs3)cn2)cc1 | 14 | -1 | 84* | 18 | -3 | -6
CCN(CC)S(=O)(=O)c1ccc(Cl)c(C(=O)Nc2ccc(Cl)cc2[N+](=O)[O-])c1 | -9 | 0 | 7 | 100* | 14 | .
CC1CC(C)CN(C(=O)c2cccc3c2-c2ccccc2C3=O)C1 (stereo not given) | 3 | -1 | -7 | -6 | 22 | -4
Cc1ccc(C)c(N2CCN(CCCNC(=O)Cn3c(=O)c4cccn4c4cccnc43)CC2)c1 | 14 | 0 | 13 | 8 | -15 | .
CCc1ccc2c(c1)C(=O)C[C@]1(CCC[C@H](C)C1)O2 | -13 | 0 | 21 | 4 | -7 | -7
Cc1cc(C(F)(F)F)nc(SCC(=O)NC2CCCCC2)n1 | -1 | 0 | 4 | . | -9 | .
Cc1c(C(=O)Nc2ccc(S(=O)(=O)N(C)C3CCN(C)CC3)cc2)oc2c(Cl)cccc12 | 59* | -1 | 11 | . | -1 | 24
CC(C)Cc1csc(NC(=O)c2ccc(F)cc2)c1C(=O)O | -4 | -6 | 121* | -6 | 2 | .
CCCCN(C(=O)/C=C/c1ccco1)c1c(N)n(Cc2ccccc2)c(=O)[nH]c1=O | . | 0 | -2 | -3 | 113* | -3
CCCCCc1cc(=O)oc2c(C(CCN3CCCC3)c3ccc(N(C)C)cc3)c(OC)cc(OC)c12 (stereo not given) | 53 | 0 | 17 | 8 | -18 | 68*
O=C(NCc1cc(C(F)(F)F)ccc1Cl)c1cccc2c1C(=O)c1ccc(-c3ccc(OC(F)(F)F)cc3)cc1S2(=O)=O | . | 0 | 19 | 4 | . | .
CN(C)CCN1C(=O)c2cccc3cc([N+](=O)[O-])cc(c23)C1=O | . | . | . | . | . | 96
COc1ccc(-c2nnc(NC(=O)c3ccc(F)cc3)o2)cc1 | 46 | 0 | 27 | 7 | 92* | -1
CCc1ccc2nc(N(CCCN(C)C)C(=O)c3ccc(S(=O)(=O)N4CCCc5ccccc54)cc3)sc2c1 | 61* | 3 | ? | 20 | -13 | 15
SMILES | T cruzi repl | Bfl-1 A1 inh | CSC inhib | Beta apoptosis | Calb FLC | H9c2 TAG inh
N#CCSc1nc2ccccc2c2nc3ccccc3n12 | -9 | 0 | 85* | 103* | -1 | .
Cc1ccc(Cc2ccccc2C(=O)O)cc1 | . | . | . | . | . | -4
Cc1ccccc1-c1cc2nc(NCCOc3ccccc3Cl)n(C)c(=O)c2s1 | . | . | . | . | . | -4
CCCOc1ccc(-c2c(=O)n(O)c3ccccc3[n+]2[O-])cc1 | 5 | -1 | 6 | 2 | 25 | .
CCOC(=O)c1sc(N/N=C/c2ccc(N(C)C)cc2)nc1C | 18 | 2 | -8 | -15 | 8 | 16
O=C1NC(=O)/C(=C/c2ccccc2Oc2ccc(Cl)cc2)S1 | -3 | -1 | 8 | 6 | 79* | 1
Cc1ccc(CCNC(=O)CN2C(=O)COc3ccccc32)cc1 | 67* | 0 | -5 | 3 | 2 | .
CC1(NC(=O)CCc2ccccc2)CCN(CCCc2ccccc2)C1=O (stereo not given) | . | 0 | -3 | -1 | . | .
Oc1ccccc1CN1CCC(C(O)(c2ccccc2)c2ccccc2)CC1 | 4 | 1 | -14 | 0 | -18 | .
COCc1cc(=O)[nH]c(Nc2nc3ccc(C)cc3o2)n1 | 59* | 0 | . | 80* | -8 | 12
O=C(Nc1ccc(S(=O)(=O)Nc2ccccn2)cc1)c1ccc(Cl)cc1Cl | 0 | 1 | -17 | 0 | 1 | .
CN(CC(O)CON=C1c2ccccc2-c2ccccc21)S(=O)(=O)c1ccc(Br)cc1 (stereo not given) | 44 | 0 | 98* | 8 | 15 | .
C=CCOc1c(OC)cc(/C=N/Nc2cccc(C(=O)O)c2)c(Br)c1Br | 10 | 1 | 31 | -10 | 1 | 57*
COC(=O)N=Nc1c(O)n(Cc2ccccc2)c2ccccc12 | 5 | 0 | -1 | -7 | -10 | -38
CCN(CC)CCN1c2ccccc2Sc2ccc3ccccc3c21 | 26 | 0 | 59 | 106* | 19 | .
COc1ccc2c(c1)sc(=NC(=O)CS(=O)(=O)c1ccc(F)cc1)n2C | 63* | 0 | -11 | . | -3 | -36
COc1ccc(/C=N/Nc2cc(N3CCOCC3)ncn2)c(OC)c1 | -8 | 1 | -15 | 1 | 14 | .
CCN(CC)S(=O)(=O)c1ccc(Oc2ccc(S(=O)(=O)N(CC)CC)cc2)cc1 | 7 | 1 | 0 | 113* | -7 | -12
Oc1ccc(-c2csc(Nc3ccc4c(c3)OCO4)n2)c(O)c1 | . | . | . | . | . | -3
CC(C)(C)c1ccccc1OCCN1CCCC1 | 60* | 1 | -20 | 0 | -16 | .
COc1ccc2c(c1)Cc1sc(NC(=O)c3cccs3)nc1-2 | 55* | -8 | -3 | 10 | 5 | .
COc1ccc(C(=O)/C=C/C(=O)N(CC(=O)NC2CCCCC2)Cc2ccc(F)cc2)c(O)c1 | 59* | . | . | . | -15 | 15
COc1ccc(-c2ccc3[nH]c4c(c3c2)CCN2C(=O)[C@@H]([C@H](C)O)[C@@H](N(C)C(=O)Nc3ccc(F)cc3)C[C@@H]42)cc1 | . | . | . | . | . | 29

Bioassay records as filed in PubChem BioAssay.
